Legend:
[1] = system: MCF-7 (human breast adenocarcinoma, estrogen-positive); assay: In vitro cytotoxicity assay; assay type: cell-based; conditions: MCF-7 cells, 72 h, MTT
How it was run: (§1)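 Cells were grown in DMEM with 10% FBS and seeded at 1–2 × 10^4 per well, depending on the line. Test compound (free, or co-evaporated with DMPC 1:5 from chloroform) was added at once at 250, 50, 10, 2, 0.4 and 0.08 μM. Incubation ran 72 h at 37 °C, 5% CO2. Survival was read by MTT at OD 540 nm. Buffer-treated controls were on a separate plate. Triplicate runs; IC50 by curve fitting.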

Stability = assay type: physicochemical; conditions: for Rate constants, K (×10^4): hydrolysis in phosphate buffer (D2O), pseudo-first-order
How it was run: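 DMPC was sonicated in D2O phosphate buffer (pH 5.0–8.0) at 30% power for 5 min, 10 s on/off. To 800 μl of buffer with or without vesicles (compound:DMPC 1:5), 15 μl of a 0.337 M CDCl3 stock of test compound was added. 1H NMR ran at 25 °C, 128 scans, 2 s relaxation delay, integrating the C6H signal. Single-point runs. Pseudo-first-order rate constants; inhibition ratio is K without/with DMPC.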

[2] = aqueous solutions, base catalyzed hydrolysis to 5-fluorouracil; cited from earlier work
[3] = system: MDA-MB-435s (human melanoma); assay: In vitro cytotoxicity assay; assay type: cell-based; conditions: MDA-MB-435s cells, 72 h, MTT
How it was run: as §1

H9C2 (rat myocardium) = assay: In vitro cytotoxicity assay; assay type: cell-based; conditions: H9C2 normal cells, 72 h, MTT
How it was run: as §1

[4] = system: SH-SY-5Y (human neuroblastoma); assay: In vitro cytotoxicity assay; assay type: cell-based; conditions: SH-SY-5Y cells, 72 h, MTT
How it was run: as §1

C6 (rat glial tumor) = assay: In vitro cytotoxicity assay; assay type: cell-based; conditions: C6 cells, 72 h, MTT
How it was run: as §1

Compound | IC50, concentration providing 50% cell killing effect [1] | Rate constants, K (×10^4) (Stability; pH 5.0, 25 °C) | Rate constants, K (×10^4) (Stability; pH 6.0, 25 °C) | Rate constants, K (×10^4) (Stability; pH 7.0, 25 °C) | Rate constants, K (×10^4) (Stability; pH 8.0, 25 °C) | Inhibition ratio, K1/K3 (Stability; pH 8.0, K of 1 alone over K of 1 with DMPC (3)) | Time practically kept unharmed (Stability; phosphate buffer pH 5, without DMPC) | Time degradation completely prevented (Stability; with 2 (DMPC, 1:5), phosphate buffer, at decreasing pH) [days] | pH of highest stability [2] | IC50, concentration providing 50% cell killing effect [3] | IC50, concentration providing 50% cell killing effect (H9C2 (rat myocardium)) | IC50, concentration providing 50% cell killing effect [4] | IC50, concentration providing 50% cell killing effect (C6 (rat glial tumor))
CCCCCCNC(=O)n1cc(F)c(=O)[nH]c1=O [compound 1, 1-hexylcarbamoyl-5-fluorouracil] | no activity in vitro | 0 ×10^4 | 0.17 ×10^4 | 0.54 ×10^4 | 0.70 ×10^4 | over 7 | more than 14 h | ≥ 2 | ~4 | no activity in vitro | not cardiotoxic |  | 
CCCCCCCCCCCCCC(=O)OC[C@H](COP(=O)([O-])OCC[N+](C)(C)C)OC(=O)CCCCCCCCCCCCC [compound 2, 1,2-dimyristoyl-sn-glycero-3-phosphocholine] |  |  |  |  |  |  |  |  |  |  |  | no cytotoxic effect | no cytotoxic effect
